Experiment [1] concerns HL-60. The experiment in a line: Induction of apoptosis in human HL60 cells assessed as increase in cleaved caspase-9 level at 30 uM after 24 hrs by Western blot analysis. In kind it is functional, cell-based. A digest of the protocol: (§1)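 HL60 cells (4 × 10^5) exposed to 30 μM final compound for 8 and 24 h, then lysed. Total protein was run on 15% SDS-PAGE and transferred to PVDF. Membranes were probed overnight at 4 °C with antibodies to caspase-3, cleaved caspase-3, caspase-8 and caspase-9, with β-actin as loading control.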
In general terms: In western blotting, separated proteins are transferred to a membrane and probed.

Experiment [2] concerns HL-60. The experiment in a line: Induction of apoptosis in human HL60 cells assessed as non-viable cells at 30 uM after 24 hrs using annexin-V FITC and PI staining by flow cytometry. The experiment is classed as functional. Put shortly: (§2)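 HL60 cells (1 × 10^5) exposed to 30 μM final compound for 8 or 24 h. Cells were washed in annexin-binding buffer, stained with annexin V-FITC and PI for 10 min, and analyzed by flow cytometry (FL1 and FL2). Quadrants: early apoptotic annexin+/PI−, late apoptotic double positive, necrotic annexin−/PI+. Values are means of three experiments.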
On the technique in general: In flow cytometry, cells or beads pass a laser one at a time.

Experiment [3] has as its system HL-60. The experiment in a line: Induction of apoptosis in human HL60 cells assessed as increase in cleaved caspase-3 level at 30 uM after 24 hrs by Western blot analysis. The experiment is classed as functional, cell-based. Put shortly:
as §1

A short description of experiment [4]: Cytotoxicity against human AZ-521 cells assessed as cell viability after 48 hrs by MTT assay. The experiment is classed as functional, cell-based. The note with it: AZ-521, 48 h. A digest of the protocol:
(§3)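 Cells seeded at 3 × 10^3 per well and exposed to compounds from 1 × 10^-4 to 1 × 10^-6 M for 48 h. MTT was then added for 3 h, formazan dissolved in 0.04 M HCl in 2-propanol, and absorbance read at 570 nm against 630 nm. IC50 is the concentration giving 50% growth inhibition, from triplicate assays.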
In general terms: Formazan colour is commonly taken as a measure of viable cells.

The test system of experiment [5] is HL-60. The experiment in a line: Selectivity index, ratio of IC50 for human RPMI 1788 cells to IC50 for human HL60 cells. The experiment is classed as functional.
Experiment [6] deals with HL-60. The experiment in a line: Cytotoxicity against human HL60 cells assessed as cell viability after 48 hrs by MTT assay. The experiment is classed as functional, cell-based. To be noted: HL-60, 48 h. Put shortly: as §3
Experiment [7] concerns HL-60. The experiment in a line: Induction of apoptosis in human HL60 cells assessed as decrease in procaspase-9 level at 30 uM after 24 hrs by Western blot analysis. The experiment is classed as functional, cell-based. Put shortly: as §1
Experiment [8] has as its system HL-60. The experiment in a line: Induction of apoptosis in human HL60 cells assessed as increase in cleaved caspase-8 level at 30 uM after 24 hrs by Western blot analysis. The experiment is classed as functional, cell-based. Put shortly:
as §1

Experiment [9] in a line: Cytotoxicity against human RPMI 1788 cells assessed as cell viability after 48 hrs by MTT assay. The experiment is classed as cell-based. To be noted: RPMI-1788, 48 h. A digest of the protocol:
as §3

The subject of experiment [10] is HL-60. The experiment in a line: Induction of apoptosis in human HL60 cells assessed as viable cells at 30 uM after 8 hrs using annexin-V FITC and PI staining by flow cytometry. In kind it is functional. The note with it: HL-60, 8 h, read-out: Activity. Put shortly: as §2
The subject of experiment [11] is HL-60. The experiment in a line: Induction of apoptosis in human HL60 cells assessed as late apoptotic cells at 30 uM after 24 hrs using annexin-V FITC and PI staining by flow cytometry. The experiment is classed as functional. Put shortly: as §2
In experiment [12] the test system is HL-60. The experiment in a line: Induction of apoptosis in human HL60 cells assessed as late apoptotic cells at 30 uM after 8 hrs using annexin-V FITC and PI staining by flow cytometry. In kind it is functional. A digest of the protocol:
as §2

Experiment [13] has as its system HL-60. The experiment in a line: Induction of apoptosis in human HL60 cells assessed as decrease in procaspase-3 level at 30 uM after 24 hrs by Western blot analysis. The experiment is classed as functional, cell-based. A digest of the protocol: as §1
Experiment [14] in a line: Cytotoxicity against human CRL1579 cells assessed as cell viability after 48 hrs by MTT assay. The experiment is classed as functional, cell-based. Put shortly: as §3
For experiment [15], the system named is HL-60. The experiment in a line: Induction of apoptosis in human HL60 cells assessed as decrease in procaspase-8 level at 30 uM after 24 hrs by Western blot analysis. The experiment is classed as functional, cell-based. A digest of the protocol:
as §1

The test system of experiment [16] is HL-60. The experiment in a line: Induction of apoptosis in human HL60 cells assessed as early apoptotic cells at 30 uM after 24 hrs using annexin-V FITC and PI staining by flow cytometry. In kind it is functional. A digest of the protocol: as §2
For experiment [17], the system named is HL-60. The experiment in a line: Induction of apoptosis in human HL60 cells assessed as non-viable cells at 30 uM after 8 hrs using annexin-V FITC and PI staining by flow cytometry. The experiment is classed as functional. Put shortly:
as §2

A further experiment relates to SK-BR-3. The experiment in a line: Cytotoxicity against human SK-BR-3 cells assessed as cell viability after 48 hrs by MTT assay. In kind it is functional, cell-based. To be noted: SK-BR-3, 48 h. Put shortly: as §3
The next experiment has as its system A549. The experiment in a line: Cytotoxicity against human A549 cells assessed as cell viability after 48 hrs by MTT assay. In kind it is functional, cell-based. To be noted: A549, 48 h. A digest of the protocol: as §3
In experiment [18] the test system is HL-60. The experiment in a line: Induction of apoptosis in human HL60 cells assessed as early apoptotic cells at 30 uM after 8 hrs using annexin-V FITC and PI staining by flow cytometry. In kind it is functional. A digest of the protocol: as §2
Experiment [19] relates to HL-60. The experiment in a line: Induction of apoptosis in human HL60 cells assessed as viable cells at 30 uM after 24 hrs using annexin-V FITC and PI staining by flow cytometry. The experiment is classed as functional. To be noted: HL-60, 24 h, read-out: Activity. A digest of the protocol:
as §2

The source made the active and inactive calls. The rule behind the calls is not given here.

Usually IC50 stands for the concentration that gives 50% inhibition. Regarding `COC(=O)C[C@H]1[C@]2(C)C3=C(C)[C@H](c4ccoc4)C[C@H]3O[C@@H]2[C@@H]2OC[C@]3(C)C=CC(=O)[C@@]1(C)[C@@H]23`, the result with HL-60 [1], in the experiment on HL-60 [3], in the experiment on HL-60 [7], in the experiment on HL-60 [8], with HL-60 [13] and in the experiment with HL-60 [15] was Active. Moreover, the Activity is given as 3.4% in the experiment with HL-60 [2]; 28.1% in the experiment on HL-60 [11]; 11.8% with HL-60 [12]; 18.7% in the experiment on HL-60 [16]; 3.5% with HL-60 [17]; 10.9% in the experiment on HL-60 [18]. Besides, the IC50 in [4] came out at 2.4 µM; in the experiment with HL-60 [6], 2.7 µM; in experiment [9], 2.7 µM; in experiment [14], 14.2 µM; in the experiment on SK-BR-3, 1.7 µM; in the experiment with A549, 9.3 µM. The “Ratio IC50” value with HL-60 [5] came out at 1. Further, the viability at 30 µM worked out at 73.7% in the experiment with HL-60 [10] and 49.8% with HL-60 [19].
In the case of `CC1(C)C(=O)C=C[C@]2(C)[C@H]3CC[C@@]4(C)[C@H](c5ccoc5)C(=O)[C@H]5O[C@]54[C@]3(C)[C@H](OC(=O)c3ccccc3)C[C@@H]12`, the outcome in the experiment on HL-60 [1], with HL-60 [3], in the experiment on HL-60 [7], in the experiment with HL-60 [8], in the experiment with HL-60 [13] and in the experiment with HL-60 [15] was Active. Further, the Activity in the experiment with HL-60 [2] stood at 4.5%; in the experiment on HL-60 [11], 15.5%; in the experiment on HL-60 [12], 3%; in the experiment on HL-60 [16], 51.8%; in the experiment with HL-60 [17] it was 1.4%; in the experiment on HL-60 [18] it was 38.7%. The IC50 in experiment [4] is 8.4 µM; with HL-60 [6] it was 3.1 µM; in [9], 16.1 µM; in experiment [14] it was more than 20 µM; in the experiment with SK-BR-3 it was more than 20 µM; in the experiment with A549, more than 20 µM. Besides, in the experiment on HL-60 [5], the “Ratio IC50” value is recorded as 5.19. Moreover, the viability at 30 µM with HL-60 [10] was found to be 56.9%; in the experiment with HL-60 [19] it was 28.2%.
Regarding `CCC(C)C(=O)O[C@H]1C[C@@H](OC(C)=O)[C@@]2(C(=O)OC)CO[C@H]3[C@@H](O)[C@@](C)([C@]45O[C@@]4(C)C4CC5O[C@@H]5C[C@H](OC)C[C@]45O)[C@@H]4[C@@H](C(=O)OC)OC[C@@]14[C@@H]32` (stereo partly drawn) [VEPAOL], the IC50 (in experiment [4]; in the experiment on HL-60 [6]; in experiment [14]; in the experiment with SK-BR-3; with A549) was more than 20 µM each time.
Regarding `CCC(C)C(=O)O[C@H]1C[C@@H](OC(C)=O)[C@@]2(C)CO[C@H]3[C@H]4O[C@@H]5C[C@@H](c6ccoc6)C(C)=C5[C@@]4(C)[C@H](CC(=O)OC)[C@]1(C)[C@@H]32` (stereo partly drawn), the IC50 is more than 20 µM in experiment [4]; 17.1 µM in the experiment with HL-60 [6]; more than 20 µM in experiment [14]; more than 20 µM in the experiment with SK-BR-3; more than 20 µM in the experiment with A549.
As for `C/C=C(/C)C(=O)O[C@H]1C[C@@H](OC(C)=O)[C@@]2(C)CO[C@H]3[C@H]4O[C@@H]5C[C@@H](c6ccoc6)C(C)=C5[C@@]4(C)[C@H](CC(=O)OC)[C@]1(C)[C@@H]32` [SALANNIN], the IC50 (in experiment [4]; in the experiment on HL-60 [6]; in experiment [14]; with SK-BR-3; with A549) was more than 20 µM each time.
On to `CC1(C)C(=O)C=C[C@]2(C)[C@H]3CC[C@]4(C)C(=CC(=O)[C@H]4c4ccoc4)[C@]3(C)[C@H](OC(=O)c3ccccc3)C[C@@H]12`, for which the IC50 is more than 20 µM in experiment [4]; 5.3 µM in the experiment with HL-60 [6]; 4 µM in experiment [14]; more than 20 µM in the experiment with SK-BR-3; more than 20 µM in the experiment with A549.
As for `CC(=O)O[C@@H]1C[C@H]2C(C)(C)C(=O)C=C[C@]2(C)[C@H]2CC[C@]3(C)C(=CC(=O)O[C@]3(O)c3ccoc3)[C@@]21C` [NIMOLICINOL], the IC50 (in [4]; with HL-60 [6]; in experiment [14]; in the experiment on SK-BR-3; with A549) was more than 20 µM in each case.
For the compound `CC1(C)C(=O)C=C[C@]2(C)[C@H]3CC[C@@]4(C)[C@H](c5ccoc5)OC(=O)[C@H]5O[C@]54[C@]3(C)[C@H](O)C[C@@H]12` [DEACETYLGEDUNIN], the IC50 in [4] was 16.9 µM; with HL-60 [6], more than 20 µM; in experiment [14] it was more than 20 µM; in the experiment with SK-BR-3 it was 12 µM; in the experiment on A549, more than 20 µM.
On to `CC(=O)O[C@@H]1C[C@H]2C(C)(C)C(=O)C=C[C@]2(C)[C@H]2CC[C@]3(C)C(=C(O)C(=O)[C@H]3c3ccoc3)[C@@]21C`, for which the IC50 (in experiment [4]; with HL-60 [6]; in experiment [14]; in the experiment on SK-BR-3; in the experiment with A549) was more than 20 µM in each case.
With `CC1(C)C(=O)C=C[C@]2(C)[C@H]3CC[C@@]4(C)[C@H](c5ccoc5)OC(=O)[C@H]5O[C@]54[C@]3(C)[C@H](OC(=O)c3ccccc3)C[C@@H]12`, the outcome in the experiment on HL-60 [1], in the experiment with HL-60 [3], in the experiment with HL-60 [7], in the experiment on HL-60 [8], in the experiment on HL-60 [13] and in the experiment on HL-60 [15] was Active. In addition, the Activity in the experiment with HL-60 [2] is on record as 3%; in the experiment on HL-60 [11] it was 45.7%; in the experiment on HL-60 [12], 0.7%; in the experiment with HL-60 [16], 41.4%; in the experiment with HL-60 [17], 0.7%; in the experiment with HL-60 [18], 10.5%. In addition, the 50% inhibitory concentration (IC50) in experiment [4] was more than 20 µM; with HL-60 [6], 2.9 µM; in [9], 2 µM; in [14], more than 20 µM; in the experiment on SK-BR-3, more than 20 µM; in the experiment with A549 it was more than 20 µM. Besides, the “Ratio IC50” value in the experiment with HL-60 [5] worked out at 0.69. For the same compound, the viability at 30 µM worked out at 88.1% in the experiment with HL-60 [10] and 9.9% with HL-60 [19].
In the case of `CC(=O)O[C@@H]1C[C@H]2C(C)(C)C(=O)C=C[C@]2(C)[C@H]2CC[C@]3(C)C(=CC(=O)[C@]3(O)c3ccoc3)[C@@]21C`, the IC50 in [4] is more than 20 µM; with HL-60 [6], more than 20 µM; in experiment [14], 19.1 µM; in the experiment on SK-BR-3 it was more than 20 µM; in the experiment with A549 it was more than 20 µM.

The record behind these values is ChEMBL document CHEMBL1773010, “Cytotoxic and apoptosis-inducing activities of limonoids from the seeds of Azadirachta indica (neem)” (J Nat Prod, 2011).
